Columns and labels:
Pancreas [1] = assay: Induction of insulin secretion in isolated rat pancreas; assay type: functional, tissue-based
Pancreas [2] = assay: Induction of insulin secretion in isolated rat pancreas relative to basal level; assay type: functional
P2Y purinoceptor 1 [3] = biological target: T1, P2Y purinoceptor 1 (Homo sapiens, UniProt P47900); assay: Agonist activity at P2Y1 receptor expressed in human HEK293 cells; assay type: functional, cell-based
[4] = Stability in human blood assessed as half life; assay type: ADME, tissue-based
[5] = Stability after 3 hrs in presence of alkaline phosphatase; assay type: ADME; conditions: isolated protein
Method in brief: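 4 mM nucleotide with calf intestine alkaline phosphatase (12.5 units) in 0.1 M Tris-HCl, 0.1 M MgCl2, final pH 9.8, at 37 °C for 3 h. Stopped at 80 °C for 15 min, then weak anion-exchange cleanup and freeze-drying. Residual analogue quantified by change in reverse-phase HPLC peak integration over time.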

P2Y purinoceptor 1 [6] = biological target: T1, P2Y purinoceptor 1; assay: Agonist activity at G-protein coupled P2Y1 receptor expressed in human 1321N1 cells assessed as increase in calcium by Fura2 assay; assay type: functional, cell-based
Method in brief: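 Cell suspensions loaded with fura-2; [Ca2+]i read by dual-excitation spectrofluorometry at 37 °C in 10 mM HEPES-buffered saline pH 7.4 with 1 mM CaCl2 and 1 mM MgCl2. EC50 from maximal [Ca2+]i rise across concentrations; three experiments on separate days.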

Rattus norvegicus [7] = assay: Antihyperglycemic activity against Han Wistar rat assessed as blood glucose level at […], iv after 45 mins by OGTT; assay type: functional
Rattus norvegicus [8] = assay: Antihyperglycemic activity against Han Wistar rat assessed as increase in insulin level at […], iv after 5 mins relative to basal level; assay type: functional
Pancreas [9] = assay: Increase in insulin secretion in isolated rat pancreas relative to ATP; assay type: functional
[10] = Stability in human serum assessed as half life of hydrolysis; assay type: ADME, cell-free
Rattus norvegicus [11] = assay: Antihyperglycemic activity against Han Wistar rat assessed as blood glucose level at […], iv after 150 mins by OGTT; assay type: functional
[12] = Stability in human whole blood assessed as half life; assay type: ADME, tissue-based
Rattus norvegicus [13] = assay: Antihyperglycemic activity against Han Wistar rat assessed as blood glucose level at 1 mg/kg, po after 45 mins by OGTT; assay type: functional
Method in brief: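 Overnight-fasted male Wistar Han rats, 10-11 weeks old, jugular-cannulated, 5 per group. Glibenclamide 1 mg/kg given orally at t = -30 min, then oral glucose 2 g/kg (3 mL/kg) at t = 0. Tail vein blood glucose read by glucometer over time, compared with saline-treated controls.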

T1 sequence (P47900 whole entry): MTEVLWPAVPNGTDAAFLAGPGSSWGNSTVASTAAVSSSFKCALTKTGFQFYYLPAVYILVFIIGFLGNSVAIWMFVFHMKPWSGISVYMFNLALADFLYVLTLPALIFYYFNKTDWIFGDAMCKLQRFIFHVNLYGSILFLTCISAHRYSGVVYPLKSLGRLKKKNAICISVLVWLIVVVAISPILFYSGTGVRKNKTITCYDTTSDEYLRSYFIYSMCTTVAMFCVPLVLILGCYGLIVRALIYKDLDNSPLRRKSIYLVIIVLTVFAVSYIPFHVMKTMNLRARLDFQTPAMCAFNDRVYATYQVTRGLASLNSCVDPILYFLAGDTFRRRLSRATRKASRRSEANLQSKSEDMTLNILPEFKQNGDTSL

SMILES: [BH3-]P(=O)(OC[C@H]1O[C@@H](n2cnc3c(N)nc(SC)nc32)[C@H](O)[C@H]1O)OP(=O)([O-])OP(=O)([O-])[O-].[Na+].[Na+].[Na+].[Na+] (stereo not given in full)
- EC50 (Pancreas [1]): 28 nM
- fold change (FC) (Pancreas [2]): 9
- EC50 (P2Y purinoceptor 1 [3]): 2.6 nM

SMILES: Nc1nc2c(ncn2[C@@H]2O[C@H](COP(=O)(O)OP(=O)(O)OP(=O)(O)OP(=O)(O)OC[C@H]3O[C@@H](n4cnc5c(=O)[nH]c(N)nc54)[C@H](O)[C@@H]3O)[C@@H](O)[C@H]2O)c(=O)[nH]1
- half-life [4]: 5 min

SMILES: CSc1nc(N)c2ncn([C@@H]3O[C@H](COP(=O)([O-])CP(=O)([O-])OP(=O)([O-])OP(=O)([O-])OC[C@H]4O[C@@H](n5cnc6c(N)nc(SC)nc65)[C@H](O)[C@@H]4O)[C@@H](O)[C@H]3O)c2n1.[Na+].[Na+].[Na+].[Na+]
- Stability [5]: Stable
- EC50 (P2Y purinoceptor 1 [6]; read-out: EC50): 420 nM
- Activity (Rattus norvegicus [7]): 100 mg/dL
- FC (Rattus norvegicus [8]): 4

SMILES: CSc1nc(N)c2ncn([C@@H]3O[C@H](COP(=O)([O-])OP(=O)([O-])CP(=O)([O-])OP(=O)([O-])OC[C@H]4O[C@@H](n5cnc6c(N)nc(SC)nc65)[C@H](O)[C@@H]4O)[C@@H](O)[C@H]3O)c2n1.[Na+].[Na+].[Na+].[Na+]
- Stability [5]: Stable
- EC50 (P2Y purinoceptor 1 [6]; read-out: EC50): 460 nM

SMILES: CSc1nc(N)c2ncn([C@@H]3O[C@H](COP(=O)([O-])CP(=O)([O-])OP(=O)([O-])OC[C@H]4O[C@@H](n5cnc6c(N)nc(SC)nc65)[C@H](O)[C@@H]4O)[C@@H](O)[C@H]3O)c2n1.[Na+].[Na+].[Na+]
- Stability [5]: Stable
- EC50 (P2Y purinoceptor 1 [6]; 1321-n1): Not Active

SMILES: Nc1ncnc2c1ncn2[C@H]1O[C@@H](COP(=O)(O)OP(=O)(O)OP(=O)(O)OC[C@@H]2O[C@H](n3cnc4c(N)ncnc43)[C@@H](O)[C@H]2O)[C@H](O)[C@@H]1O
- EC50 (P2Y purinoceptor 1 [6]; read-out: EC50): 11 nM

SMILES: CCCCCCSc1nc(N)c2ncn([C@H]3O[C@@H](COP(O)(=S)OP(=O)(O)OP(=O)(O)O)[C@H](O)[C@@H]3O)c2n1 (stereo not given in full)
- fold change (FC) (Pancreas [9]): 100

SMILES: CSc1nc(N)c2ncn([C@@H]3O[C@H](COP(=O)(O)OP(=O)(O)O)[C@@H](O)[C@H]3O)c2n1 (single isomer, unassigned)
- half-life [10]: 726 min

SMILES: CSc1nc(N)c2ncn([C@@H]3O[C@H](COP(=O)(O)OP(=O)(O)CP(=O)(O)O)[C@@H](O)[C@H]3O)c2n1 (single isomer, unassigned)
- EC50 (P2Y purinoceptor 1 [6]; read-out: EC50): 80 nM
- Activity (Rattus norvegicus [11]): 85 mg/dL

SMILES: Nc1ncnc2c1ncn2[C@@H]1O[C@H](COP(=O)(O)OP(=O)(O)O)[C@@H](O)[C@H]1O [ADENOSINE DIPHOSPHATE]
- EC50 (P2Y purinoceptor 1 [6]; read-out: EC50): 14 nM

SMILES: Nc1ncnc2c1ncn2[C@@H]1O[C@H](COP(=O)(O)OP(=O)(O)OP(=O)(O)OP(=O)(O)OC[C@H]2O[C@@H](n3cnc4c(N)ncnc43)[C@H](O)[C@@H]2O)[C@@H](O)[C@H]1O [DIADENOSINE TETRAPHOSPHATE]
- half-life [12]: 2 min

SMILES: COc1ccc(Cl)cc1C(=O)NCCc1ccc(S(=O)(=O)NC(=O)NC2CCCCC2)cc1 [GLYBURIDE]
- Activity (Rattus norvegicus [13]): 63 mg/dL

Source: ChEMBL document CHEMBL1157627, “A novel insulin secretagogue based on a dinucleoside polyphosphate scaffold” (J Med Chem, 2010)
